Measurements taken from ChEMBL document CHEMBL1909531, “Mitochondrial respiration inhibitors suppress protein translation and hypoxic signaling via the hyperphosphorylation and inactivation of translation initiation factor eIF2α and elongation factor eEF2” (J Nat Prod, 2011).
Calls of active or inactive are those of the source.

Columns and labels:
[1] = target: T1, Hypoxia inducible factors; HIF-1-alpha, HIF-2-alpha (Homo sapiens, UniProt Q16665+Q99814); experiment: Inhibition of hypoxia-induced HIF1 activation in human T47D cells after 16 hrs by HRE3-TK-luciferase reporter gene assay; format: cell-based
Outline: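 T47D cells carrying the pHRE3-TK-Luc reporter, grown in DMEM/F12 with 10% FBS; HIF-1 induced by hypoxia (1% O2). Activity reported as % inhibition of the induced control, calculated as [1 − (treated/control)] × 100.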

[2] = target: T1, Hypoxia inducible factors; HIF-1-alpha, HIF-2-alpha; experiment: Inhibition of 1, 10-phenanthroline-induced HIF1 activation in human T47D cells after 16 hrs by HRE3-TK-luciferase reporter gene assay; format: cell-based
[3] = target: T1, Hypoxia inducible factors; HIF-1-alpha, HIF-2-alpha; experiment: Inhibition of HIF1-mediated induction of VEGF mRNA expression in hypoxia-stimulated human T47D cells at 0.3 to 3 uM after 16 hrs by RT-PCR analysis; format: cell-based
[4] = target: T1, Hypoxia inducible factors; HIF-1-alpha, HIF-2-alpha; experiment: Inhibition of HIF1-mediated induction of cellular VEGF protein in hypoxia-stimulated human T47D cells at 0.3 uM after 16 hrs by ELISA; format: cell-based
[5] = target: T1, Hypoxia inducible factors; HIF-1-alpha, HIF-2-alpha; experiment: Inhibition of HIF1-mediated induction of secreted VEGF protein in hypoxia-stimulated human T47D cells at 0.3 uM after 16 hrs by ELISA; format: cell-based
[6] = target: T1, Hypoxia inducible factors; HIF-1-alpha, HIF-2-alpha; experiment: Inhibition of HIF1-mediated induction of cellular VEGF protein in hypoxia-stimulated human T47D cells at 3 uM after 16 hrs by ELISA; format: cell-based
[7] = target: T1, Hypoxia inducible factors; HIF-1-alpha, HIF-2-alpha; experiment: Inhibition of HIF1-mediated induction of secreted VEGF protein in hypoxia-stimulated human T47D cells at 3 uM after 16 hrs by ELISA; format: cell-based
[8] = target: T1, Hypoxia inducible factors; HIF-1-alpha, HIF-2-alpha; experiment: Inhibition of HIF1-mediated induction of Glut-1 mRNA expression in human T47D cells at 3 uM after 16 hrs by RT-PCR analysis under normoxic condition; format: cell-based
[9] = target: T1, Hypoxia inducible factors; HIF-1-alpha, HIF-2-alpha; experiment: Inhibition of HIF1-mediated induction of VEGF mRNA expression in human T47D cells at 3 uM after 16 hrs by RT-PCR analysis under normoxic condition; format: cell-based
[10] = target: T1, Hypoxia inducible factors; HIF-1-alpha, HIF-2-alpha; experiment: Inhibition of HIF1-mediated induction of cellular VEGF protein in human T47D cells at 3 uM after 16 hrs by ELISA under normoxic condition; format: cell-based
[11] = target: T1, Hypoxia inducible factors; HIF-1-alpha, HIF-2-alpha; experiment: Inhibition of HIF1-mediated induction of secreted VEGF protein in human T47D cells at 3 uM after 16 hrs by ELISA under normoxic condition; format: cell-based
[12] = tested on: T47D; experiment: Inhibition of HIF1alpha protein accumulation under hypoxic condition in human T47D cells at 3 uM after 4 hrs by Western blot analysis; format: functional, cell-based
[13] = tested on: T47D; experiment: Inhibition of HIF1beta protein accumulation under hypoxic condition in human T47D cells at 3 uM after 4 hrs by Western blot analysis; format: functional, cell-based
[14] = tested on: T47D; experiment: Inhibition of 1, 10-phenanthroline-induced HIF1beta protein accumulation in human T47D cells at 3 uM after 4 hrs by Western blot analysis; format: functional, cell-based
[15] = tested on: T47D; experiment: Inhibition of cellular respiration in human T47D cells at 0.3 uM by oxygen consumption assay in presence of complex 1 substrate malate and pyruvate; format: functional, cell-based
Outline: (§1)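 Permeabilized T47D cells, oxygen consumption measured by Clark-type electrode. Complex I respiration started with malate plus pyruvate; succinate added as complex II substrate.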

[16] = tested on: T47D; experiment: Inhibition of cellular respiration in human T47D cells at 0.3 uM in presence of complex 2 substrate succinate; format: functional, cell-based; outline: as §1
[17] = tested on: T47D; experiment: Antiproliferative activity against human T47D cells assessed as cell viability by SRB assay; format: functional, cell-based
Outline: (§2)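 Cells grown in DMEM/F12 with 10% FBS, penicillin and streptomycin; 96-well viability assay, 2-day or 6-day exposure, with medium (5% FBS) and compound renewed after 3 days in the 6-day study. Read by optical density; % inhibition = [1 − (ODtreated/ODcontrol)] × 100 versus medium control.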

[18] = tested on: MDA-MB-231; experiment: Antiproliferative activity against human MDA-MB-231 cells assessed as cell viability by SRB assay; format: functional, cell-based; outline: as §2
[19] = tested on: PC-3; experiment: Antiproliferative activity against human PC3 cells assessed as cell viability by SRB assay; format: functional, cell-based; outline: as §2
[20] = tested on: MDA-MB-231; experiment: Reduction in ATP level in human MDA-MB-231 cells at 0.1 to 1 uM after 48 hrs by HPLC-UV analysis; format: functional, cell-based
Outline: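 Cells seeded at 5 × 10^5 per well in DMEM/F12 with 10% FBS; after 24 h, half the medium was replaced with serum-free medium containing compound. Cells washed with cold DPBS, extracted with cold 0.4 M perchloric acid, neutralized with K2CO3. Nucleotides quantified by C18 HPLC-UV, 50 mM potassium phosphate pH 6.0/MeOH mobile phase, 0.7 mL/min.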

[21] = tested on: MDA-MB-231; experiment: Reduction in ATP level in human MDA-MB-231 cells after 72 hrs by HPLC-UV analysis; format: functional, cell-based
Outline: (§3)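 5 × 10^5 cells per well seeded in DMEM/F12 with 10% FBS. After 24 h, half the medium replaced with serum-free DMEM/F12 containing compound. After exposure, cells washed in cold DPBS and extracted with cold 0.4 M perchloric acid, then neutralized with K2CO3. ATP quantified by reversed-phase C18 HPLC-UV using 50 mM potassium phosphate pH 6.0/MeOH at 0.7 mL/min.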

[22] = tested on: T47D; experiment: Reduction in ATP level in human T47D cells after 48 hrs by HPLC-UV analysis; format: functional, cell-based; outline: as §3
[23] = tested on: T47D; experiment: Antiproliferative activity against human T47D cells assessed as cell viability at 1 uM after 72 hrs by SRB assay; format: functional; details: read-out: Activity
Outline: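 T47D cells treated for 72 h in parallel with the HPLC ATP time course; viability measured by sulforhodamine B, in which cells are fixed directly in the wells without aspiration or washing, so loosely attached cells are kept.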

[24] = target: Serine/threonine-protein kinase mTOR (Homo sapiens) (UniProt P42345); experiment: Inhibition of mTORC1-mediated eIF4E phosphorylation on Ser 209 in human T47D cells at 1 to 10 uM after 30 mins by Western blotting; format: cell-based
[25] = target: Serine/threonine-protein kinase mTOR (Homo sapiens) (UniProt P42345); experiment: Inhibition of mTOR in human T47D cells assessed as eIF2alpha hyperphosphorylation on Ser 51 at 1 to 10 uM after 30 mins by Western blotting; format: cell-based
Outline: (§4)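 Cells seeded at 0.8 × 10^6 per well, exposed 30 min at 37 °C, 5% CO2, in DMEM/F12 with 5% FBS. Lysed in modified RIPA (pH 7.6) with protease and phosphatase inhibitors; 40 µg protein run on 4–20% gels, nitrocellulose transfer. Phospho-specific and total eIF2α/eEF2 primaries at 1:1,000, HRP anti-rabbit at 1:2000, chemiluminescence on film.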

[26] = target: Serine/threonine-protein kinase mTOR (Homo sapiens) (UniProt P42345); experiment: Inhibition of mTOR-mediated 4E-BP1 phosphorylation on Thr 37/46 in human MDA-MB-231 cells at 1 to 10 uM after 30 mins by Western blotting; format: cell-based
[27] = target: Serine/threonine-protein kinase mTOR (Homo sapiens) (UniProt P42345); experiment: Inhibition of mTOR-mediated rpS6 phosphorylation on Ser 235/236 in human MDA-MB-231 cells at 1 to 10 uM after 30 mins by Western blotting; format: cell-based
[28] = target: Serine/threonine-protein kinase mTOR (Homo sapiens) (UniProt P42345); experiment: Inhibition of mTOR in human MDA-MB-231 cells assessed as eIF2alpha hyperphosphorylation on Ser 51 at 1 to 10 uM after 30 mins by Western blotting; format: cell-based; outline: as §4
[29] = tested on: T47D; experiment: Inhibition of cellular respiration in human T47D cells at 0.3 uM in presence of complex 4 substrate TMPD/ascorbate; format: functional, cell-based

CC(C)CC(=O)O[C@@H]1CC[C@]2(C)[C@H]3CC[C@]45C[C@]4(CC[C@@H]5[C@@H]4C[C@H]([C@@H]5OC5(C)C)OC4O)[C@]3(C)[C@H](O)C[C@H]2C1(C)C (some centres undefined) [SKIMMIAREPIN A]
inactive: inhibition [8] | inhibition [9] | inhibition [10] | inhibition [11] | inhibition [13] | inhibition [14] | inhibition [16] | Activity [18] | Activity [20] | inhibition [24] | inhibition [26] | inhibition [27] | inhibition [29]
50%: viability at 1 µM [23]
0.063 µM: IC50 [1]
> 10 µM: IC50 [2]
active: inhibition [3] | inhibition [4] | inhibition [5] | inhibition [6] | inhibition [7] | inhibition [12] | inhibition [15] | Activity [17] | Activity [19] | Activity [21] Dose-dependent effect | Activity [22] | inhibition [25] Dose-dependent effect | Activity [28] Dose-dependent effect
